Test results taken from paper PMC2889198 (Bioconjugate chemistry, 2009).
pKd: −log10 of the molar value.

Key:
[1] = system: Androgen receptor N-terminal domain (AR-NTD), C-terminal His6-tag; test: SPR binding kinetics of tris-NTA chip with His6-tagged AR-NTD; settings: for kd Instant dissociation rate constant / ka Instant association rate constant: 25 °C, 1:1 binding model; for ka Instant association rate constant: Ni(II)-activated tris-NTA; for pKd: read-out: KD Equilibrium dissociation constant, 25 °C, 1:1 binding model
How it was run: (§1)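 Streptavidin chip washed with 50 mM NaOH/1 M NaCl and run in HBS-P pH 7.4 at 25 °C. Flow cell 1 is a blank; the others carry biotin-tris-NTA at about 50 RU. Each cycle: 5 mM NiCl2 activation, His6-protein injection (1–10 nM; mKate in 1 nM steps, 7 nM omitted), 0.3 M EDTA strip, 0.25% SDS/0.5 M NaCl rinse. Duplicates, double-referenced, global 1:1 Langmuir fit.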

[2] = target: T1, Yeast cytosine deaminase (yCD), C-terminal His6-tag (Saccharomyces cerevisiae, UniProt Q12178); test: SPR binding kinetics of tris-NTA chip with His6-tagged yCD; settings: for kon: read-out: ka Instant association rate constant; for koff: read-out: kd Instant dissociation rate constant
T1 sequence (Q12178 with tags, fused parts or gaps): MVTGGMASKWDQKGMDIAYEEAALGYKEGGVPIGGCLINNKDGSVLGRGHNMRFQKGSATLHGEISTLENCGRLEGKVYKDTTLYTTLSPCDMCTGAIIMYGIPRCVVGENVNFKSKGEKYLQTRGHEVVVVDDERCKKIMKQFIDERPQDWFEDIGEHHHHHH
How it was run: as §1

[3] = system: Tumor necrosis factor alpha-stimulated gene-6 (TSG6), C-terminal His6-tag; test: SPR binding kinetics of tris-NTA chip with His6-tagged TSG6; settings: for ka Instant association rate constant / kd Instant dissociation rate constant: 25 °C, 1:1 binding model; for pKd: read-out: KD Equilibrium dissociation constant, 25 °C, 1:1 binding model
How it was run: as §1

His6-tagged peptide […] = test: SPR binding kinetics of tris-NTA chip with His6-peptide; settings: for ka Instant association rate constant / kd Instant dissociation rate constant: 25 °C, 1:1 binding model; for pKd: read-out: KD Equilibrium dissociation constant, 25 °C, 1:1 binding model
[4] = system: Monomeric Katushka (mKate), C-terminal His6-tag; test: SPR binding kinetics of tris-NTA chip with His6-mKate; settings: for kd Instant dissociation rate constant / ka Instant association rate constant: 25 °C, 1:1 binding model; for ka Instant association rate constant: 1~10 nM analyte; for pKd: read-out: KD Equilibrium dissociation constant, 25 °C, 1:1 binding model
How it was run: as §1

[5] = target: hexahistidine (His6) tagged proteins; settings: read-out: equilibrium dissociation constant KD between mono-NTA and His6; cited from earlier work

| Structure (SMILES) | kd Instant dissociation rate constant [1] | ka Instant association rate constant [1] | pKd [1] | kon [2] [M⁻¹ s⁻¹] | koff [2] [s⁻¹] | ka Instant association rate constant [3] | kd Instant dissociation rate constant [3] | pKd [3] | ka Instant association rate constant (His6-tagged peptide […]) | kd Instant dissociation rate constant (His6-tagged peptide […]) | pKd (His6-tagged peptide […]) | kd Instant dissociation rate constant [4] | ka Instant association rate constant [4] | pKd [4] | pKd [5] |
| --- | --- | --- | --- | --- | --- | --- | --- | --- | --- | --- | --- | --- | --- | --- | --- |
| O=C(O)CN(CC(=O)O)[C@@H](CCCNC(=O)CN(CC(=O)NCCC[C@@H](C(=O)O)N(CC(=O)O)CC(=O)O)[C@@H](CCCCNC(=O)CCCC[C@@H]1SC[C@@H]2NC(=O)N[C@@H]21)C(=O)NCCC[C@@H](C(=O)O)N(CC(=O)O)CC(=O)O)C(=O)O [Compound 6c] | 0.27 10^−3 S^−1 | 1.44 10^5 M^−1 S^−1 | 8.73 | 197000 | 0.00059 | 3.92 10^5 M^−1 S^−1 | 0.008 10^−3 S^−1 | 10.70 | 2.19 10^5 M^−1 S^−1 | 0.72 10^−3 S^−1 | 8.48 | 0.43 10^−3 S^−1 | 10.6 10^5 M^−1 S^−1 | 9.40 | – |
| O=C(O)CN(CC(=O)O)[C@@H](CCCCNC(=O)CN(CC(=O)NCCCC[C@@H](C(=O)O)N(CC(=O)O)CC(=O)O)[C@@H](CCCCNC(=O)CCCC[C@@H]1SC[C@@H]2NC(=O)N[C@@H]21)C(=O)NCCCC[C@@H](C(=O)O)N(CC(=O)O)CC(=O)O)C(=O)O [Compound 6b] | 1.40 10^−3 S^−1 | 0.81 10^5 M^−1 S^−1 | 7.76 | 119000 | 0.00083 | 19.4 10^5 M^−1 S^−1 | 5.78 10^−3 S^−1 | 8.52 | 1.86 10^5 M^−1 S^−1 | 1.85 10^−3 S^−1 | 8.00 | – | – | – | – |
| O=C(O)CN(CC(=O)O)CC(=O)O [NTA, Nitrilotriacetic acid] | – | – | – | – | – | – | – | – | – | – | – | – | – | – | 5.00 |
| O=C(O)CN(CC(=O)O)[C@@H](CCCCNC(=O)CCOCCOCCOCCOCCNC(=O)CN(CC(=O)NCCOCCOCCOCCOCCC(=O)NCCCC[C@@H](C(=O)O)N(CC(=O)O)CC(=O)O)[C@@H](CCCCNC(=O)CCCC[C@@H]1SC[C@@H]2NC(=O)N[C@@H]21)C(=O)NCCOCCOCCOCCOCCC(=O)NCCCC[C@@H](C(=O)O)N(CC(=O)O)CC(=O)O)C(=O)O [Compound 6a] | 1.29 10^−3 S^−1 | 0.94 10^5 M^−1 S^−1 | 7.86 | – | – | 6.89 10^5 M^−1 S^−1 | 4.84 10^−3 S^−1 | 8.15 | 3.09 10^5 M^−1 S^−1 | 3.97 10^−3 S^−1 | 7.89 | 1.53 10^−3 S^−1 | 5.38 10^5 M^−1 S^−1 | 8.55 | – |
